Holding throughout (type): functional
The test system of one assay is Klebsiella pneumoniae. As to the kind of experiment: In vitro minimum inhibitory concentration against gram-negative Kp, Klebsiella pneumoniae B54. The gist of the method:
(§1)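 Two-fold agar dilution on Sensitivity Disk Agar-N (Japan Society of Chemotherapy method). Overnight broth cultures diluted in buffered saline with 0.01% gelatin to about 10⁶ CFU/mL. One loopful (5 μL/spot) inoculated onto plates containing graded agent concentrations. Incubation 37 °C, 18 h. MIC = lowest concentration inhibiting visible growth.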

The species named for assay [1] is Mus musculus. The assay can be described thus: Compound was tested for oral efficacy on systemic infections caused by Escherichia coli KC-14 in mice. In short, it runs like this:
(§2)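 Male ddY mice (25 g) infected intraperitoneally with 0.5 mL overnight brain heart infusion culture diluted in 5% gastric mucin, about 35 to 500 times the LD50. Compound given orally 1 h post-infection, as 1% aqueous gum arabic suspension or distilled water solution. Four dose groups of five mice. Survival followed daily for 7 days; ED50 by Weil method.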

The subject of assay [2] is Staphylococcus aureus. As to the kind of experiment: In vitro minimum inhibitory concentration against gram-positive Sa (F), Staphylococcus aureus FDA 209P JC-1. The gist of the method: as §1
Assay [3] has as its system Staphylococcus aureus. The assay can be described thus: In vitro minimum inhibitory concentration against gram-positive Sa (I), Staphylococcus aureus IID803. The gist of the method: as §1
Assay [4] is filed under the species Mus musculus. As to the kind of experiment: Compound was tested for oral efficacy on systemic infections caused by Staphylococcus aureus IID803 in mice. The gist of the method: as §2
Assay [5] has as its system Staphylococcus epidermidis. The assay can be described thus: In vitro minimum inhibitory concentration against gram-positive Se, Staphylococcus epidermidis IAM 1296. The gist of the method: as §1
For assay [6], the species on record is Mus musculus. The assay can be described thus: Compound was tested for oral efficacy on systemic infections caused by Escherichia coli KC-14 in mice. In short, it runs like this: as §2
Assay [7] is filed under the species Mus musculus. The assay can be described thus: Compound was tested for oral efficacy on systemic infections caused by Staphylococcus aureus IID803 in mice. In short, it runs like this:
as §2

The subject of assay [8] is Escherichia coli. As to the kind of experiment: Compound was tested for in vitro antibacterial activity (minimum inhibition concentration) against gram-negative Ec(K), Escherichia coli KC-14. In short, it runs like this:
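Two-fold agar dilution on Sensitivity Disk Agar-N (Japan Society of Chemotherapy method). Overnight broth cultures diluted in buffered saline with 0.01% gelatin to about 10⁶ CFU/mL; one loopful (5 μL/spot) inoculated onto plates with graded agent concentrations. Incubation 37 °C, 18 h; MIC = lowest concentration inhibiting visible growth.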

Assay [9] has as its system Escherichia coli. As to the kind of experiment: Compound was tested for in vitro antibacterial activity (minimum inhibition concentration) against gram-negative Ec(K), Escherichia coli KC-14. In short, it runs like this: as §1

Molecules are shown by their SMILES. Values after ≈ are worked out from the molar mass of the structure shown.

The compound `CN1Cc2csc3c(C(=O)O)c(=O)c4cc(F)c(N5CCNCC5)c1c4n23` registered an MIC in the assay with Klebsiella pneumoniae of 0.025 µg/mL (≈ 0.0644 µM). In addition, in the assay listed under Mus musculus [1], the ED50 was more than 2 mg/kg.

In the assay with Klebsiella pneumoniae, `CN1Cc2csc3c(C(=O)O)c(=O)c4cc(F)c(N5CCC(N)C5)c1c4n23` (centres undefined) gave an MIC of 0.025 µg/mL (≈ 0.0644 µM). Besides, the 50% effective dose (ED50) in the assay filed under Mus musculus [1] was more than 2 mg/kg.

With `CN1Cc2csc3c(C(=O)O)c(=O)c4cc(F)c(N5CCSCC5)c1c4n23`, the MIC in the assay with Staphylococcus aureus [2] turned out to be 0.025 µg/mL (≈ 0.0617 µM); with Staphylococcus aureus [3], 0.0125 µg/mL (≈ 0.0308 µM); in [5], 0.025 µg/mL (≈ 0.0617 µM). Besides, the ED50 in the assay listed under Mus musculus [4] is more than 12 mg/kg.

As to `CN1Cc2csc3c(C(=O)O)c(=O)c4cc(F)c(N5CCCC5)c1c4n23`, the ED50 in the assay filed under Mus musculus [6] was more than 2 mg/kg.

`CNCC1CCN(c2c(F)cc3c(=O)c(C(=O)O)c4scc5n4c3c2N(C)C5)C1` (centres undefined) came in with an ED50 in the assay listed under Mus musculus [4] of more than 12 mg/kg. In the assay on Klebsiella pneumoniae, this compound yielded an MIC of 0.025 µg/mL (≈ 0.06 µM).

With `CC1CN(c2c(F)cc3c(=O)c(C(=O)O)c4scc5n4c3c2N(C)C5)CCN1C` (centres undefined), the results for the ED50 in the assay filed under Mus musculus [7] and in the assay filed under Mus musculus [1] were 3 mg/kg and 2 mg/kg, respectively.

Regarding `CCC1CN(c2c(F)cc3c(=O)c(C(=O)O)c4scc5n4c3c2N(C)C5)CCN1C` (centres undefined), the MIC against Staphylococcus aureus [2] and with Staphylococcus aureus [3] was 0.05 µg/mL (≈ 0.116 µM) each time.

With `C[C@@H]1CN(c2c(F)cc3c(=O)c(C(=O)O)c4scc5n4c3c2N(C)C5)C[C@H](C)N1C`, in the assay with Staphylococcus aureus [2], inhibition of growth (MIC) required 0.025 µg/mL (≈ 0.0581 µM). The ED50 in the assay filed under Mus musculus [7] and in the assay listed under Mus musculus [1] was 2 mg/kg each time.

Regarding `C[C@@H]1CN(c2c(F)cc3c(=O)c(C(=O)O)c4scc5n4c3c2N(C)C5)C[C@H](C)N1`, the MIC against Staphylococcus aureus [2], with Staphylococcus aureus [3] and against Escherichia coli [8] was 0.05 µg/mL (≈ 0.12 µM) throughout. In the assay listed under Mus musculus [1], this compound had an ED50 of more than 2 mg/kg.

In the assay filed under Mus musculus [4], `CN1Cc2csc3c(C(=O)O)c(=O)c4cc(F)c(N5CCC(O)C5)c1c4n23` (centres undefined) displayed an ED50 of more than 12 mg/kg.

Turning to `CCN1CCN(c2c(F)cc3c(=O)c(C(=O)O)c4scc5n4c3c2N(C)C5)CC1`, the MIC against Staphylococcus aureus [3], against Escherichia coli [8] and in the assay with Klebsiella pneumoniae was 0.05 µg/mL (≈ 0.12 µM) each time. Moreover, the ED50 in the assay listed under Mus musculus [6] was 1 mg/kg; in the assay listed under Mus musculus [4], 3 mg/kg.

Take `CCN1[C@H](C)CN(c2c(F)cc3c(=O)c(C(=O)O)c4scc5n4c3c2N(C)C5)C[C@@H]1C.Cl`: the minimal inhibitory concentration (MIC) in the assay on Staphylococcus aureus [2] and against Staphylococcus aureus [3] was 0.05 µg/mL throughout.

Take `CCC1CN(c2c(F)cc3c(=O)c(C(=O)O)c4scc5n4c3c2N(C)C5)CCN1.Cl` (centres undefined): the MIC against Staphylococcus aureus [2] and against Staphylococcus aureus [3] was 0.05 µg/mL throughout.

As to `CCNCC1CCN(c2c(F)cc3c(=O)c(C(=O)O)c4scc5n4c3c2N(C)C5)C1.Cl` (centres undefined), the ED50 in the assay listed under Mus musculus [4] is more than 12 mg/kg. Further, 0.05 µg/mL was the least that counted as inhibitory in the assay with Klebsiella pneumoniae (MIC).

`CC1CN(c2c(F)cc3c(=O)c(C(=O)O)c4scc5n4c3c2N(C)C5)CCN1.Cl` (centres undefined) gave a 50% effective dose (ED50) in the assay filed under Mus musculus [1] of more than 2 mg/kg.

On to `CN1CCN(c2c(F)cc3c(=O)c(C(=O)O)c4scc5n4c3c2N(C)C5)CC1`, for which the MIC against Escherichia coli [9], in the assay on Staphylococcus aureus [3] and in the assay with Klebsiella pneumoniae was 0.05 µg/mL (≈ 0.124 µM) each time. The ED50 in the assay listed under Mus musculus [6] turned out to be 1 mg/kg; in the assay filed under Mus musculus [4] it was 3 mg/kg.

Consider `CN1Cc2csc3c(C(=O)O)c(=O)c4cc(F)c(N5CCOCC5)c1c4n23`, for which the ED50 in the assay listed under Mus musculus [4] was more than 12 mg/kg. The compound also came in with an MIC with Klebsiella pneumoniae of 0.05 µg/mL (≈ 0.128 µM).

For `CC1COc2c(N3CCN(C)CC3)c(F)cc3c(=O)c(C(=O)O)cn1c23` (centres undefined) [OFLOXACIN], the ED50 stood at 11 mg/kg in the assay filed under Mus musculus [4] and 1 mg/kg in the assay listed under Mus musculus [1].

For orientation: MIC means the least concentration at which growth counts as inhibited. As usually defined, the ED50 is the dose at which the effect has come halfway, by size or by number of responders. Lower therefore signals an effect at a small dose.
